Bioassay records from PubChem BioAssay.
This is a sample that favours compounds with a hit; in the whole collection about 2.7% have one here.
SIAE inh – blocks human sialic acid acetylesterase | SIAE FP-Rh probe binding, fluorescence polarization | actives 0.69% (n = 370,000) | inhibition, % at 9.66 µM | AID 1053197 | Q9HAT2;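 active means inhibition above a cutoff: mean of compounds within the control limits plus 3 SD of those, cut at about 17% in these data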
PRMT1 inh – inhibitors of human PRMT1; Q99873; recombinant PRMT1, activity-based probe fluorescence polarization; inhibition, % at 2.79 µM; actives 1.3% (n = 370,000); AID 652257;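 active means inhibition above about 21% made by adding two undisclosed values, limit read from the data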
PAD4 inh – blocks human protein arginine deiminase 4; recombinant PAD4, RCA probe fluorescence polarization; inhibition, % at 6.36 µM; actives 0.41% (n = 330,000); Q9UM07;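 active means percent inhibition above a cutoff equal to the mean of all tested compounds plus 3 SD, cut at about 15% in these data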
Target sequence (Q9UM07 whole entry, looked up): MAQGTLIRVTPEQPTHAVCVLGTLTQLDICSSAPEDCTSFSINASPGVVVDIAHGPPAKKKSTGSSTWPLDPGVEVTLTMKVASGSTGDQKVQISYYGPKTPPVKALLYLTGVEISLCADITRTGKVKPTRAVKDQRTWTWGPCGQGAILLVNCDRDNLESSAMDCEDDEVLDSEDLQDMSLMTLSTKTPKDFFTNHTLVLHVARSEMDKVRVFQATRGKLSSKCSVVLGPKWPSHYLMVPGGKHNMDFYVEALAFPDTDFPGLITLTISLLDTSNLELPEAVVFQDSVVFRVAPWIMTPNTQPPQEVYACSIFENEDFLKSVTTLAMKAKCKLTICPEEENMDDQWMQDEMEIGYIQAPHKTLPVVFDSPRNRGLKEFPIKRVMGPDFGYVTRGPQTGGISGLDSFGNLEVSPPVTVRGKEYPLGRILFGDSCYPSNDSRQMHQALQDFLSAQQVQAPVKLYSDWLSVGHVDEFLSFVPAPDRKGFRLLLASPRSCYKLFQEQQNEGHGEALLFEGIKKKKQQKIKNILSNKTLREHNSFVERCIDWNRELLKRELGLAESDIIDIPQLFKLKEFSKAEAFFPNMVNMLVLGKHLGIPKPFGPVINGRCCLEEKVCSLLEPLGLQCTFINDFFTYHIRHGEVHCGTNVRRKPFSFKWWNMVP
GSTO1 inh – GSTO1 inhibition, counter-screen for RBBP9 inhibitors | P78417 | recombinant GSTO1, activity-based probe fluorescence polarization | inhibition, % at 5.96 µM | actives 1.1% (n = 300,000) | AID 1974;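 active means inhibition above the campaign mean inhibition plus 3 SD, cut at about 35% in these data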
RBBP9 inh – inhibitors of human serine hydrolase RBBP9; AID 1515; actives 0.2% (n = 220,000); inhibition, % at 7.94 µM; O75884; recombinant RBBP9, FP-Rh probe fluorescence polarization;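 active means inhibition above the campaign mean of all tested compounds plus 3 SD, cut at about 14% in these data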
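System: RBBP9 protein / Quantity: 2.5 µM RBBP9 dispensing solution, before mixing / Also added: Serine-hydrolase probe FP-Rh, 375 nM pre-mixing / Dosing: 7.94 µM single dose, 0.794% DMSO / Timing: enzyme-compound preincubation 30 min, then probe labeling 45 min, 25 °C / Signal: FP readout at 525/598 nm / Controls: DMSO-treated enzyme wells and wells lacking RBBP9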
GSTO1 inh conf – confirmation of human GSTO1 inhibitors | shares compounds with GSTO1 inh | actives 54% (n = 2,400) | inhibition, % at 5.96 µM | recombinant GSTO1, probe fluorescence polarization;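 active means inhibition above the primary screen's cutoff, its mean inhibition plus 3 SD, cut at about 35% in these data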;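 further: loss of polarization as inhibitors block binding of rhodamine sulfonate ester activity probe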
PAD4 confirm – PAD4 (human) inhibition, confirmed; shares compounds with PAD4 inh; recombinant PAD4, RCA probe fluorescence polarization; inhibition, % at 6.36 µM; actives 28% (n = 1,200); AID 488796;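 active means mean inhibition across replicates above the hit cutoff set by the earlier primary screen, cut at about 15% in these data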;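 further: inhibitors block active-site labeling by the probe so polarization falls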
Each line names hits and unclear results; the compound was inactive in the other large screens (follow-up assays come after a bar, where shown); ! = not confirmed by another sample.

CNC1=C(N(C(C)=O)c2ccc(Br)cc2)C(=O)c2ccccc2C1=O	PAD4 inh 47, GSTO1 inh 73 | GSTO1 inh conf 63 | PAD4 confirm 16
COc1ccc(C(=S)N2CCNCC2)cc1	none
O=C(O)CSc1cc(NS(=O)(=O)c2ccc(Br)cc2)c2ccccc2c1O	PRMT1 inh 56.8, PAD4 inh 31.0, GSTO1 inh 90.3 (no result: RBBP9 inh) | GSTO1 inh conf 81.5 | PAD4 confirm inactive
CCC(NC(=O)Nc1ccc(O)cc1)(C(F)(F)F)C(F)(F)F	PAD4 inh 46.2, GSTO1 inh 57.3, RBBP9 inh 24.0 | GSTO1 inh conf inactive | PAD4 confirm inactive
CC1(C)C=C2C(=NN(c3ccccc3)C(N)=C2C#N)CO1	PAD4 inh 22.0, GSTO1 inh 74.1 (no result: RBBP9 inh) | GSTO1 inh conf 87.5 | PAD4 confirm 55.5
COc1ccc(N2CC(C)Cn3c2nc2c3c(=O)n(CCc3ccccc3)c(=O)n2C)cc1 (centres undefined)	none (no result: PAD4 inh, GSTO1 inh, RBBP9 inh)
CCC1CCCCN1S(=O)(=O)c1ccc2c(c1)CCN2C(=O)C1CCC1 (centres undefined)	none
Cc1[nH][nH]c(=O)c1C(c1c(C)[nH][nH]c1=O)c1cn(Cc2ccc(Cl)c(Cl)c2)c2ccccc12	PAD4 inh 33, GSTO1 inh 66 | GSTO1 inh conf 56 | PAD4 confirm inactive
Cc1cc(C)cc(N(C(=O)c2cc3ccccc3oc2=O)C2C=CS(=O)(=O)C2)c1 (centres undefined)	none
CCCn1nc([N+](=O)[O-])c(C(C#N)c2nc3ccccc3s2)c(Cl)c1=O (centres undefined)	PRMT1 inh 28, PAD4 inh 19, GSTO1 inh 66 | GSTO1 inh conf 44 | PAD4 confirm 23
Cc1ccc(S(=O)(=O)Nc2cc(Cl)c(O)c3ncccc23)cc1	PAD4 inh 36, GSTO1 inh 61 (no result: RBBP9 inh) | GSTO1 inh conf inactive | PAD4 confirm inactive
CN1C(=O)CC(N2CCC(C(N)=O)(N3CCCCC3)CC2)C1=O (centres undefined)	none
Cc1nn(-c2ccccc2)c2c1C(c1ccc(Br)s1)C(C#N)=C(N)O2 (centres undefined)	none (no result: SIAE inh, PRMT1 inh, PAD4 inh, GSTO1 inh)
O=C1C(Cl)=C(NCc2cccnc2)C(=O)c2ccccc21	PAD4 inh 21, GSTO1 inh 77 (no result: RBBP9 inh) | GSTO1 inh conf 57 | PAD4 confirm inactive
S=c1[nH]ccn1CCc1ccccc1	none (no result: RBBP9 inh)
COc1ccc(OC)c(NC(=O)CSc2nnc(CNc3ccc(F)cc3)o2)c1	none
Cc1nn(Cc2cccc(C(=O)NC(C)c3ccc(C(C)(C)C)cc3)c2)c(C)c1[N+](=O)[O-] (centres undefined)	none
CCC(=Nc1ccc(N)cc1)C1=C(O)C(C(=O)OC)C(C)(C)CC1=O (centres undefined)	SIAE inh 25, PAD4 inh 73, GSTO1 inh 85 | GSTO1 inh conf inactive | PAD4 confirm inactive
O=C(Cc1cc(=O)[nH][nH]1)N/N=C/c1c(Cl)cccc1Cl	PAD4 inh 20!, GSTO1 inh 52 | GSTO1 inh conf inactive | PAD4 confirm inactive
O=C(O)COc1ccc(-c2nccc(-c3ccccn3)n2)cc1	none
COCCn1c(N)c(S(=O)(=O)c2cccs2)c2nc3ccccc3nc21	PAD4 inh 22, GSTO1 inh 81 | GSTO1 inh conf inactive | PAD4 confirm inactive
CNC(=O)c1ccc(CNC(=O)OCC(F)(F)F)cc1	none
O=C(Cn1nc(C(=O)O)c2ccccc2c1=O)Nc1ccc2c(c1)C(=O)c1ccccc1C2=O	none (no result: SIAE inh, PRMT1 inh)
COC(=O)c1cnc[nH]1	none (no result: RBBP9 inh)
O=C(Nc1ccccc1)Nc1ccc(O)c2ccccc12	PAD4 inh 24, GSTO1 inh 47 (no result: SIAE inh, PRMT1 inh, RBBP9 inh) | GSTO1 inh conf 38 | PAD4 confirm inactive
CN(C)c1ccc(N/C=C/C(=O)c2ccccc2)cc1	PRMT1 inh 22, PAD4 inh 17, GSTO1 inh 62 | GSTO1 inh conf inactive | PAD4 confirm inactive
CCOc1cc(/C=C2/C(=O)N(c3ccccc3)N=C2C)ccc1OC(=O)c1ccco1	PAD4 inh 47, GSTO1 inh 65 | GSTO1 inh conf inactive | PAD4 confirm inactive
COc1ccc(C(c2c(C)[nH]n(-c3ccccc3)c2=O)c2c(C)[nH]n(-c3ccccc3)c2=O)cc1OC	PAD4 inh 68.9, GSTO1 inh 69.3 | GSTO1 inh conf inactive | PAD4 confirm inactive
CCn1c(-c2ccccc2)c(C(=O)CCl)c2ccccc21	PAD4 inh 21, GSTO1 inh 60 | GSTO1 inh conf 76 | PAD4 confirm 42
CCN(CC)S(=O)(=O)c1ccc(C)c(NS(=O)(=O)c2cc(/C=C/C(=O)O)cc(OC)c2OC)c1	PAD4 inh 53, GSTO1 inh 39 | GSTO1 inh conf inactive | PAD4 confirm inactive
CC(O)C(O)C(O)C(O)C1NCCS1 (centres undefined)	none
CCN(CC)CCN(C(=O)CCS(=O)(=O)c1ccccc1)c1nc2cc(C)cc(C)c2s1	none (no result: RBBP9 inh)
S=c1[nH]nc(-c2ccco2)n1-c1ccccc1Cl	none
COc1ccc(-c2cc(=O)[nH][nH]2)cc1OC	PAD4 inh 65, GSTO1 inh 66 | GSTO1 inh conf inactive | PAD4 confirm inactive
CN(C)CCCC(=O)c1ccc2c(c1)OCO2	none
O=C(CN(c1ccccc1)S(=O)(=O)c1ccccc1[N+](=O)[O-])NN=C1CCCCCCC1	none
CC(=O)NC1=C(Nc2ccc(N(C)C)cc2)C(=O)c2ccccc2C1=O	PAD4 inh 17, GSTO1 inh 46 (no result: RBBP9 inh) | GSTO1 inh conf inactive | PAD4 confirm inactive
CC(C)(C)c1cc(C(=O)N/N=C/c2ccc(-c3ccccc3[N+](=O)[O-])o2)n[nH]1	PAD4 inh 47.5, GSTO1 inh 52.0 (no result: RBBP9 inh) | GSTO1 inh conf inactive | PAD4 confirm inactive
CCN(CCS(=O)(=O)c1ccc(Br)cc1)Cc1nc2ccccc2c(=O)[nH]1	none (no result: GSTO1 inh, RBBP9 inh)
Nn1cnnc1N/N=C/c1ccc(Cl)c([N+](=O)[O-])c1	PAD4 inh 56, GSTO1 inh 39 | GSTO1 inh conf inactive | PAD4 confirm inactive
O=C1c2ccccc2C(=O)N1N(c1ccccc1)c1ccccc1	none (no result: PAD4 inh, GSTO1 inh, RBBP9 inh)
COc1cc(/C=C2/C(=O)N(c3ccc([N+](=O)[O-])cc3)N=C2N2CCOCC2)ccc1O	PAD4 inh 70, GSTO1 inh 89 | GSTO1 inh conf inactive | PAD4 confirm inactive
Cc1cc(C)nc(SCC(=O)c2ccc(C)c(C)c2)n1	none (no result: RBBP9 inh)
CCN1CCN(C(=O)c2ccccc2NC(=O)c2ccc(Cl)cc2)CC1	none (no result: RBBP9 inh)
CN(C)c1ccc(N=Cc2cccn2C)cc1	PAD4 inh 25, GSTO1 inh 83 (no result: RBBP9 inh) | GSTO1 inh conf inactive | PAD4 confirm inactive
O=c1[nH]c(=S)[nH]c2nccnc12	none (no result: PAD4 inh, GSTO1 inh, RBBP9 inh)
COc1ccc(OC)c(NC(=O)Nc2ccc(O)c3ccccc23)c1	PAD4 inh 23, GSTO1 inh 61 (no result: RBBP9 inh) | GSTO1 inh conf inactive | PAD4 confirm inactive
COCCn1c(N)c(C(=O)NCC2CCCO2)c2nc3ccccc3nc21 (centres undefined)	PAD4 inh 76, GSTO1 inh 102 | GSTO1 inh conf inactive | PAD4 confirm inactive
